In the library only some 3.4% were active in any assay of this set; here they are far more common.
Cdc25B inh = inhibitors of Cdc25B phosphatase catalytic domain, primary screen, biochemical, OMFP fluorescence | M-phase inducer phosphatase 2 (Homo sapiens), P30305 | recombinant Cdc25B, OMFP fluorescence Ex485/Em525 | inhibition, %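 (compounds tested at 10 µM final in the well)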 | 65,000 compounds, 0.1% hits; in the data active means inhibition above about 50%
RORA act = activators of orphan receptor RORA, primary screen, cell-based, luminescence | CHO-K1 Gal4-RORA LBD luciferase reporter; percent increase over mock-subtracted basal signal | activation, % at 10 µM | 65,000 compounds, 1.5% hits;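 active means activation above the mean of all tested compounds plus 3 SD, cut at about 49% in these data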;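 further: 0% = DMSO-treated RORA cells and 100% = added signal equal to DMSO minus mock-transfected cells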
Hsp90 block = tumor Hsp90 inhibitors, primary screen, cell lysate, fluorescence polarization, NCI-N417 lysate | AID 429, 2006 | inhibition, % at 30 µM | Cy3B-geldanamycin FP displacement | Heat shock protein HSP 90-alpha (Homo sapiens), P07900 | 64,000 compounds, 0.35% hits;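 active means inhibition above 50%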;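 further: 0% = tracer plus lysate wells and 100% = tracer alone without lysate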
SF-1 act = activators of human SF-1, primary screen, cell-based, CHO-K1, Gal4-SF-1 LBD, luciferase luminescence; Steroidogenic factor 1 (Homo sapiens), Q13285; CHO-K1 Gal4-SF-1 LBD luciferase reporter; % increase over DMSO SF-1-specific signal; activation, % at 10 µM; 65,000 compounds, 1.9% hits;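 active means activation above the mean activation of all tested compounds plus 3 SD, cut at about 50% in these data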
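Test system: CHO-K1 cells with Gal4–hSF-1 LBD chimera plus Gal4-driven luciferase; Input: 4,000 cells/well; Compound: 10 µM only; Times: 20 h compound treatment, 37 °C; Measured by: steady-glow luciferase luminescence, read after 15 min reagent incubation; Measure: percent activation versus DMSO; Control set: DMSO and mock-transfected background; Replicates: one test per compound.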
DUSP1 inh = MKP-1 phosphatase inhibitors, primary screen, biochemical, in vitro | 65,000 compounds, 0.15% hits | Dual specificity protein phosphatase 1 (Homo sapiens), P28562 | inhibition, %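 (compounds tested at a single concentration somewhere between 10 and 100 µM)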 | recombinant MKP-1, OMFP hydrolysis fluorescence | AID 374, 2006;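 active means inhibition above about 50%, limit read from the data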;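 further: 0% = DMSO max control wells and 100% = wells with enzyme stopped by NaOH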
JNK3 inh = JNK3 kinase activity inhibitors, primary screen, biochemical, human, purified enzyme | AID 746, 2007 | HTS | inhibition, % at 8 µM | 60,000 compounds, 0.61% hits; in the data active means inhibition above about 17%;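 further: 0% = DMSO and 100% = reference inhibitor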
Target sequence (P53779 whole entry, looked up): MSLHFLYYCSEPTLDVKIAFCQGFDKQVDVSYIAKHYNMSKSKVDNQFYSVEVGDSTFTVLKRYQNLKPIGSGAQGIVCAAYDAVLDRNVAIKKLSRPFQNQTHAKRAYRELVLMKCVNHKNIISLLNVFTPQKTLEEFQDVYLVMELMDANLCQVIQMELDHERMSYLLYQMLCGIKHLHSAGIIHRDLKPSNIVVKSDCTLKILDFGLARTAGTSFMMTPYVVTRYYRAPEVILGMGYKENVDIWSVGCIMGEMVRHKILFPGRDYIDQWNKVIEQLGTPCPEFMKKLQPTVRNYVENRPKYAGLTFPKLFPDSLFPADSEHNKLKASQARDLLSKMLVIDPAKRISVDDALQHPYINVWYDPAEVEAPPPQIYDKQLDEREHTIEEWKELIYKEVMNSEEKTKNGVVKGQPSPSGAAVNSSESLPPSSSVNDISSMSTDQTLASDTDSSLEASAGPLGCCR
The depositor's hits bear a star.

Screening Cc1nc(=O)c(-c2ccccc2)c(C)n1-c1ccc(O)c(C(=O)O)c1 returned Cdc25B inh -1.1, RORA act -1.4, Hsp90 block -4.0, SF-1 act -8.6, DUSP1 inh 7.8 and JNK3 inh 2.1.
For Cc1c(C2Nc3ccccc3NC3=C2C(=O)CC(C)(C)C3)cnn1C (configuration not stated) the results were Cdc25B inh 15.2, RORA act 9.4, Hsp90 block -2.3, SF-1 act -5.8, DUSP1 inh -24.7 and JNK3 inh -4.4.
Cc1ccc(S(=O)(=O)n2nc(-c3ccc(Cl)cc3)nc2NCc2ccco2)cc1 was read as Cdc25B inh 2.4, RORA act 0.1, Hsp90 block 0.6, SF-1 act -6.3, DUSP1 inh 7.4 and JNK3 inh -2.9.
CCSc1nnc2c(n1)OC(c1ccc(C(=O)O)cc1)N(C(C)=O)c1ccccc1-2 (configuration not stated) was read as Cdc25B inh -2.6, RORA act 18.1, Hsp90 block 89.2*, SF-1 act -15.4, DUSP1 inh 8.3 and JNK3 inh -1.9.
CCCN1CCCc2cc(CN)ccc21 was read as Cdc25B inh 38.3, RORA act -9.0, Hsp90 block 79.6*, SF-1 act -5.3, DUSP1 inh 22.6 and JNK3 inh -20.3.
`Cc1nc(NC(=O)C2CC3CCCC(C2)C3=O)sc1C` (configuration not stated) gave Cdc25B inh -2.4, RORA act 62.1*, Hsp90 block -2.4, SF-1 act 53.7*, DUSP1 inh 0.1 and JNK3 inh 7.1.
COC(=O)c1ccc(NC(=O)CN(c2ccc(OC)cc2)S(C)(=O)=O)cc1 was read as Cdc25B inh -10.5, RORA act 66.4*, Hsp90 block -4.6, SF-1 act 74.8*, DUSP1 inh -2.7 and JNK3 inh 3.8.
CCOc1ccc(C(=O)Nc2ccc3c(c2)OCCO3)cc1OC was read as Cdc25B inh -10.2, RORA act 33.7, Hsp90 block -1.8, SF-1 act 56.5*, DUSP1 inh 3.7 and JNK3 inh -2.6.
`CCOC(=O)CSC(CC)C(=O)Nc1nnc(CC)s1` (configuration not stated) gave Cdc25B inh -28.3, RORA act -1.8, Hsp90 block 2.1, SF-1 act 20.6, DUSP1 inh 0.7 and JNK3 inh -1.9.
`Cc1[nH]nc(N=CC2=C(O)CC(C)(C)CC2=O)c1-c1ccc(Cl)cc1` gave Cdc25B inh -5.9, RORA act 83.2*, Hsp90 block -0.8, SF-1 act 31.1, DUSP1 inh 20.9 and JNK3 inh 2.1.
Screening COc1ccc(NC(=O)CNS(=O)(=O)c2cccs2)cc1 returned Cdc25B inh -2.7, RORA act 7.6, SF-1 act 6.8 and DUSP1 inh 5.4.
Screening CCOC(=O)CSc1nc(-c2ccc3c(c2)OCO3)ccc1C#N returned Cdc25B inh -26.7, RORA act 6.8, Hsp90 block -1.6, SF-1 act 63.6*, DUSP1 inh -28.9 and JNK3 inh -4.3.
`CCCSc1nnc(-c2ccccc2N)c(=O)[nH]1` gave Cdc25B inh 3.9, RORA act 42.9, Hsp90 block 1.7, SF-1 act 45.1, DUSP1 inh -2.9 and JNK3 inh 3.8.
CN1CCC2=C(CCCC2CCc2ccc(Cl)c(Cl)c2)C1 (configuration not stated) was read as Hsp90 block -0.1.
For COC(=O)c1ccccc1NC(NC(=O)c1ccco1)C(=O)c1ccc(C)cc1 (configuration not stated) the results were Cdc25B inh -2.1, RORA act 12.5, Hsp90 block -1.5, SF-1 act 0.8, DUSP1 inh 8.5 and JNK3 inh 5.5.
Screening CC(=O)c1sc(NC(=O)c2ccc(Cn3cc(Br)cn3)o2)nc1C returned Cdc25B inh -4.3, RORA act -9.0, Hsp90 block -2.5, SF-1 act -9.5, DUSP1 inh 20.1 and JNK3 inh -1.5.
`O=S(=O)(c1cccc2c(Cl)cccc12)N1CCCNCC1` gave Hsp90 block -0.2.
